ERb coact inh: blocks coactivator binding to human estrogen receptor beta; Q92731; TR-FRET ER-beta LBD / SRC1-Cy5 peptide binding; receptor agonist-loaded with 1 µM estradiol; inhibition, % at 25.6 µM; actives 1.3% (n = 86,000); AID 633;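 active = compounds whose percent inhibition of the receptor-coactivator binding signal exceeds about 50% in the single-dose screen, limit read from the data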;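 also: 0% = receptor plus peptide wells without compound and 100% = peptide-only wells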
RORA act: activators of human nuclear receptor RORA; CHO-K1 Gal4-RORA LBD luciferase reporter, luminescence; percent increase over mock-subtracted basal signal; activation, % at 10 µM; actives 1.5% (n = 65,000); AID 560;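 active = activation above the mean of all tested compounds plus 3 SD, cut at about 49% in these data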;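 also: 0% = DMSO-treated RORA cells and 100% = added signal equal to DMSO minus mock-transfected cells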
Target sequence (P35398 whole entry, looked up, the tested form may be a part): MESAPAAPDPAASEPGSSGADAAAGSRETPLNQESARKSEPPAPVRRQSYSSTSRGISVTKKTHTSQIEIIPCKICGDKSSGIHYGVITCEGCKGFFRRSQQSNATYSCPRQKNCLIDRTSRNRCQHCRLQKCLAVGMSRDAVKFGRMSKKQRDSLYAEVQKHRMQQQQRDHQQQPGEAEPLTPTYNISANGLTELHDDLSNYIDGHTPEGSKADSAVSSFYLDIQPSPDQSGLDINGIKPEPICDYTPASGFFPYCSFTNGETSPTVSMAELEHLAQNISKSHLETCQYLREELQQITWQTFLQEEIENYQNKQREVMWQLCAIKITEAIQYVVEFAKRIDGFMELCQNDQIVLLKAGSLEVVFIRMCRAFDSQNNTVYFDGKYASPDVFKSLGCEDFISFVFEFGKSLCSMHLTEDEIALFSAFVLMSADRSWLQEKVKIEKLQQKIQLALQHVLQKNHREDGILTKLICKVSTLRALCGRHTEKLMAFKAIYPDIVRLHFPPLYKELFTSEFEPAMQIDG
ERa SRC1 inh: ER-alpha (human) coactivator binding inhibition; TR-FRET ER-alpha LBD / SRC-1 peptide, estradiol-bound; inhibition, % at 25.6 µM; actives 1.7% (n = 86,000); in the data active = inhibition above about 50%;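 also: 0% = receptor plus peptide control and 100% = peptide only without receptor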
ERa coact pot: enhances coactivator binding to human estrogen receptor alpha | P03372 | TR-FRET ERalpha-LBD/SRC-Cy5 coactivator binding, 2 h; 100 = basal binding, no effect | coactivator binding (% of control), % at 25.6 µM | actives 1.3% (n = 86,000) | AID 639; in the data active = activity above about 200%;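 also: binding measured in presence of low estradiol as agonist stimulus; 0% = peptide alone without receptor and 100% = receptor with peptide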
BAP1 inh: human BAP1 deubiquitinase inhibition | Q92560 | recombinant BAP1, Ub-AMC hydrolysis fluorescence kinetic; stronger effect = lower value | calls only at 20 µM | actives 0.48% (n = 72,000) | AID 436;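 active = activity remaining at or below 50% of control, provided the compound also passes the data quality filters; inactive = the rest, including low values that fail the filters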;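 also: 100% = DMSO wells rate and 0% = substrate alone blank rate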
SF1 activator: SF-1 (human) activation. Q13285. CHO-K1 Gal4-SF-1 LBD luciferase reporter; % increase over DMSO SF-1-specific signal. activation, % at 10 µM. actives 1.9% (n = 65,000);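 active = activation above the mean activation of all tested compounds plus 3 SD, cut at about 50% in these data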
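material = CHO-K1 cells with Gal4–hSF-1 LBD chimera plus Gal4-driven luciferase | compound = 10 µM single point, 1% DMSO | incubation = 20 h compound exposure at 37 °C after 1 h cell settling | measured by = SteadyLite luciferase luminescence | evaluation = percent activation relative to DMSO median and mock-transfected background | control set = DMSO negative control and −SF1 background wells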
The depositor's hits bear a star; i = inactive; · = not tested or not shown; + = active, no number; [ ] = another dose, or the depositor's remark. Most compounds without a hit are left out; they make up all but 5.1% or so of the library.

SMILES | ERb coact inh | RORA act | ERa SRC1 inh | ERa coact pot | BAP1 inh | SF1 activator
O=C(Nc1ccc(O)c(-c2nc3ccccc3o2)c1)c1ccccc1Cl | · | · | · | · | i | ·
Oc1ccc(CNc2ccccc2F)c2cccnc12 | 62*[fluorescence artefact?] | -20 | 20 | 91 | i | 0
CCN(CC)S(=O)(=O)c1ccc(C(=O)Nc2nc3ccc4sc(C)nc4c3s2)cc1 | · | · | · | · | i | ·
Cn1c(Cn2c(=O)sc3ccccc32)nnc1SCC(=O)Nc1ccc(Cl)cc1 | -5 | 9 | -4 | 231*[fluorescence artefact?] | i | -14
COc1ccc(NC(=O)c2cnc3n(c2=O)CCS3)cc1OC | 4 | 15 | 0 | 99 | i | 9
CCCc1cc(=O)[nH]c(Nc2ccc(N3CCCCC3)cc2)n1 | -5 | 9 | -26 | 91 | i | -9
Cc1ccc(-c2nc3cccnc3s2)cc1NC(=O)c1ccco1 | -3 | 21 | 14 | 90 | i | 59*
CCOC(=O)c1ccc(N2C(=O)c3n[nH]c(C)c3C2c2ccco2)cc1 (configuration not stated) | -8 | -4 | 13 | 44 | i | -6
COCCCNc1nc2c(c(=O)n(C)c(=O)n2C)n1Cc1ccccc1Cl | · | · | · | · | i | ·
O=C(CS(=O)(=O)c1ccccc1)c1ccc2c(c1)OCCO2 | -8 | 35 | -5 | 118 | i | 52*
CC(C)(C)n1ncc2c(=O)n(CC(=O)OCc3ccccc3)cnc21 | 33 | 9 | -5 | 106 | i | 23
CCCCCCCC/C=C\CCCCCCCC(=O)NCCO | · | · | · | · | i | ·
COc1ccc(CN(Cc2cc3ccc(C)cc3[nH]c2=O)Cc2nnnn2C2CCCC2)cc1 | -6 | 8 | 7 | 101 | i | 12
CCOc1ccc2c(c1)n([O-])c1c([n+]2=O)CCCC1 | 3 | -9 | 2 | 149 | i | 2
COc1ccc(-c2cc(C(=O)NC3CCCC3)no2)cc1OC | · | 22 | · | · | i | 33
COc1ccc(Cn2nnnc2C(c2ccccc2OC)N2CCC(C(N)=O)CC2)cc1 (configuration not stated) | 64* | 0 | -5 | 100 | i | -5
O=C(Nc1nc(-c2cc3ccccc3oc2=O)cs1)c1ccc(Br)o1 | 27 | · | 38 | 224*[fluorescence artefact?] | · | ·
COc1ccc(-c2oc(NC(=O)CCl)c(C#N)c2-c2ccc(OC)cc2)cc1 | 55*[fluorescence artefact?] | · | 7 | 56 | · | ·
CCC(=O)Nc1ccc(NC(=O)c2ccccn2)cn1 | -19 | 65* | -15 | 96 | i | 39
COc1ccc(NC(C)=O)cc1NC(=O)CN1CCN(S(=O)(=O)c2ccc(C(C)C)cc2)CC1 | 46 | -1 | -4 | 249*[fluorescence artefact?] | i | -5
Cc1ccc(S(=O)(=O)N2CCN(c3ccc(S(=O)(=O)N4CCOCC4)cn3)CC2)cc1 | 31 | · | -15 | 346*[fluorescence artefact?] | · | ·
Cc1nc2c(ccc3nc(NC(=O)c4ccc5c(c4)OCCO5)sc32)s1 | 58*[fluorescence artefact?] | -8 | 75*[fluorescence artefact?] | 201*[fluorescence artefact?] | · | 17
O=C(NCc1cccnc1)C1c2ccccc2C(=O)N1Cc1ccco1 (configuration not stated) | 51*[fluorescence artefact?] | -3 | 0 | 93 | i | 5
CC(C)C(=O)Nc1ccc(NC(=O)c2ccccn2)cn1 | -6 | 51* | -8 | 114 | · | 41
N#Cc1c(-c2ccc(Cl)cc2)nc2n(c1=O)CCCS2 | 1 | · | 6 | 140 | · | ·
SMILES | ERb coact inh | RORA act | ERa SRC1 inh | ERa coact pot | BAP1 inh | SF1 activator
COCCCn1c2nc3ccccc3nc2c2c(=O)n(-c3ccccc3OC)c(C)nc21 | 5 | -10 | 12 | 319* | · | 3
CCc1[nH]nc2c1C(c1cccc(OC(=O)N3CCOCC3)c1)C(C#N)=C(N)O2 (configuration not stated) | -4 | 5 | -32 | 563* | i | 12
CCc1c(C)sc(NC(=O)CC#N)c1C#N | 64*[fluorescence artefact?] | -2 | 77*[fluorescence artefact?] | 40 | · | -18
CCc1cc2ccc(OC)cc2nc1SCC(=O)Nc1cc(C)on1 | 25 | 19 | 24 | 205* | i | 4
C#CC[N+]1(CC#Cc2ccc(C#CC[N+]3(CC#C)CCOCC3)cc2)CCOCC1 | 60*[fluorescence artefact?] | · | 45 | 81 | · | ·
COc1ccccc1-c1c(C(F)(F)F)oc2cc(OC(=O)c3ccco3)ccc2c1=O | · | · | · | · | i | ·
Cc1ccc(NC(=O)CSc2nnc(N3C(=O)c4ccccc4C3=O)s2)c(C)c1 | · | · | · | · | i | ·
O=[N+]([O-])c1cc(-n2cnnn2)ccc1Cl | · | · | · | · | i | ·
CCOC(=O)/C=C1\SCC(=O)N1Cc1nnc(-c2ccccc2Br)o1 | 42 | -2 | 59*[fluorescence artefact?] | 59 | i | 8
CC(O)C(=O)C12CC3CC(CC(C3)C1)C2 (configuration not stated) | · | · | · | · | i | ·
Cc1nc(-c2ccccc2)nc2[nH]c(=O)n(-c3ccccc3)c(=O)c12 | -3 | 60* | 24 | 90 | i | 36
COc1ccc(C2NC(=O)NC(C)=C2C(=O)Nc2ccccc2)cc1 (configuration not stated) | · | · | · | · | i | ·
NS(=O)(=O)c1ccc(NC(=O)C23CC4CC(CC(C4)C2)C3)cc1 | · | · | · | · | i | ·
CS(=O)(=O)N1CCN(c2ccccc2NC(=O)Cc2ccc(Cl)cc2)CC1 | 1 | -26 | -5 | 948*[fluorescence artefact?] | i | -4
COc1ccc(C(=O)N2CCCCC2)cc1S(=O)(=O)Nc1cccc(Br)c1 | · | · | · | · | i | ·
O=C(Nc1nc(-c2ccc(F)cc2)cs1)c1ccc(Oc2ccccc2)cc1 | · | · | · | · | i | ·
Cn1c(C(O)c2ccccc2)[n+](C)c2ccccc21 (configuration not stated) | · | · | · | · | i | ·
COc1ccc(/C=N/n2cnnc2SCCO)cc1OC | · | -8 | · | · | i | -1
O=C(CN1CCCCC1)N1CCCc2c1c(=O)oc1ccc(OCc3ccccc3)cc21 | -5 | · | 1 | 327*[fluorescence artefact?] | · | ·
CCc1ccc(C(=O)NC2CCCCC2)s1 | -5 | 55* | 2 | 119 | i | 59*
Cc1nc2ccccc2n1CCc1nc2c3ccccc3nc(SCC#N)n2n1 | 30 | · | 36 | 175 | · | ·
C=CCSc1nncn1/N=C/c1ccc(OC)cc1 | -9 | 91* | -6 | 96 | i | 83*
COc1ccc(/C=N/N2C(=O)CSC2=S)cc1 | 1 | · | -7 | 102 | · | ·
CCOC(=O)c1sc(C)c2c1NC(c1ccc(N(C)C)cc1)NC2=O (configuration not stated) | 12 | · | 11 | 216*[fluorescence artefact?] | · | ·
O=C(COC(=O)C1CCN(S(=O)(=O)c2cc([N+](=O)[O-])ccc2Cl)CC1)Nc1ncc(Cl)cc1Cl | 80*[fluorescence artefact?] | · | 78*[fluorescence artefact?] | 18 | · | ·
CCOc1cc(-c2cc(-c3ccc(N)cc3)nc(N)c2C#N)ccc1O | 14 | 32 | 17 | 69 | i | 54*
Cc1ccc(N/C(=N\c2nc(C)cc(C)n2)NC(=O)c2ccccc2)c(C)c1 | · | · | · | · | i | ·
O=C(Nc1nc(-c2ccc(Br)cc2)cs1)c1cc(Cl)ccc1[N+](=O)[O-] | · | · | · | · | i | ·

Source: PubChem (several laboratories)
